# Measurements as given in ChEMBL document CHEMBL1909500, “Synthesis and in vitro anticancer activity of 6,7-methylenedioxy (or 5-hydroxy-6-methoxy)-2-(substituted selenophenyl)quinolin-4-one analogs” (Eur J Med Chem, 2011).
# Active and inactive are the calls of the source. The calls are words filed in the database; no cut-off is given here.
# Key:
# EKVX = assay: Anticancer activity against human EKVX cells after 48 hrs by MTT assay; format: functional
# HL-60 [1] = assay: Induction of apoptosis in human HL60 cells assessed as cell shrinkage at 1 uM after 24 hrs; format: functional, cell-based
# In short: (§1)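 HL-60 cells were exposed to 1 μM for 24 h. Apoptotic morphology, scored as cell shrinkage and apoptotic bodies, was examined by microscopy at 200×.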
# HL-60 [2] = assay: Cytotoxicity against human HL60 cells after 48 hrs by MTT assay; format: functional, cell-based; details: HL-60, 48 h
# In short: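 H460 or HL-60 cells were exposed to vehicle or compound for 48 h. Growth was read by MTT reduction at 570 nm, and IC50 was calculated.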
# COLO 205 = assay: Anticancer activity against human COLO205 cells after 48 hrs by MTT assay; format: functional; details: COLO 205, 48 h
# SNB-75 = assay: Anticancer activity against human SNB75 cells after 48 hrs by MTT assay; format: functional; details: SNB-75, 48 h
# RXF 393 = assay: Anticancer activity against human RXF393 cells after 48 hrs by MTT assay; format: functional; details: RXF 393, 48 h
# HL-60 [3] = assay: Growth inhibition of human HL60 cells after 24 to 48 hrs by trypan blue exclusion assay; format: functional, cell-based
# In short: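 HL-60 cells were given the indicated concentrations for 24 h and 48 h. Viable cells were counted by trypan blue exclusion. Values are mean ± SD of four independent experiments.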
# MCF7 = assay: Anticancer activity against human MCF7 cells after 48 hrs by MTT assay; format: functional; details: MCF7, 48 h
# OVCAR-4 = assay: Anticancer activity against human OVCAR4 cells after 48 hrs by MTT assay; format: functional; details: OVCAR-4, 48 h
# OVCAR-3 = assay: Anticancer activity against human OVCAR3 cells after 48 hrs by MTT assay; format: functional; details: OVCAR-3, 48 h
# MDA-MB-231 = assay: Anticancer activity against human MDA-MB-231 cells after 48 hrs by MTT assay; format: functional; details: MDA-MB-231, 48 h
# NCI-H522 = assay: Anticancer activity against human NCI-H522 cells after 48 hrs by MTT assay; format: functional; details: NCI-H522, 48 h
# UACC-62 = assay: Anticancer activity against human UACC62 cells after 48 hrs by MTT assay; format: functional; details: UACC-62, 48 h
# HL-60 [4] = assay: Cell cycle arrest in human HL60 assessed as cell accumulation in G2/M phase at 1 uM after 24 hrs pretreated with pan-caspase inhibitor z-VAD-fmk for 3 hrs by propidium iodide staining-based flow cytometric analysis; format: functional; design: scale not given: the % may be the effect or the level left
# In short: (§2)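 HL-60 cells were preincubated for 3 h with or without the pan-caspase inhibitor z-VAD-fmk, then co-exposed to compound at 1 μM for 24 h. Cells were washed in PBS and fixed overnight in ice-cold 70% ethanol at −20 °C. They were stained for 30 min in the dark with propidium iodide 4 μg/mL, 0.1 mg/ml RNase and 1% Triton X-100. DNA content was read on a FACScan flow cytometer.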
# A498 = assay: Anticancer activity against human A498 cells after 48 hrs by MTT assay; format: functional; details: A498, 48 h
# NCI-H23 = assay: Anticancer activity against human NCI-H23 cells after 48 hrs by MTT assay; format: functional; details: NCI-H23, 48 h
# SF-295 = assay: Anticancer activity against human SF295 cells after 48 hrs by MTT assay; format: functional; details: SF-295, 48 h
# NCI-H322M = assay: Anticancer activity against human NCI-H322M cells after 48 hrs by MTT assay; format: functional
# SK-MEL-5 = assay: Anticancer activity against human SK-MEL-5 cells after 48 hrs by MTT assay; format: functional; details: SK-MEL-5, 48 h
# SK-MEL-2 = assay: Anticancer activity against human SK-MEL-2 cells after 48 hrs by MTT assay; format: functional; details: SK-MEL-2, 48 h
# M14 = assay: Anticancer activity against human M14 cells after 48 hrs by MTT assay; format: functional; details: M14, 48 h
# SNB-19 = assay: Anticancer activity against human SNB19 cells after 48 hrs by MTT assay; format: functional; details: SNB-19, 48 h
# CAKI-1 = assay: Anticancer activity against human Caki1 cells after 48 hrs by MTT assay; format: functional; details: CAKI-1, 48 h
# SK-MEL-28 = assay: Anticancer activity against human SK-MEL-28 cells after 48 hrs by MTT assay; format: functional; details: SK-MEL-28, 48 h
# HL-60 [5] = assay: Cell cycle arrest in human HL60 assessed as cell accumulation in G0/G1 phase at 1 uM after 24 hrs by propidium iodide staining-based flow cytometric analysis; format: functional; in short: as §2
# HOP-62 = assay: Anticancer activity against human HOP62 cells after 48 hrs by MTT assay; format: functional; details: HOP-62, 48 h
# HT-29 = assay: Anticancer activity against human HT-29 cells after 48 hrs by MTT assay; format: functional; details: HT-29, 48 h
# HL-60 [6] = assay: Cell cycle arrest in human HL60 assessed as cell accumulation in S phase at 1 uM after 24 hrs by propidium iodide staining-based flow cytometric analysis; format: functional; in short: as §2
# HL-60 [7] = assay: Induction of apoptosis in human HL60 cells assessed as formation of apoptotic bodies at 1 uM after 24 hrs; format: functional, cell-based; in short: as §1
# OVCAR-5 = assay: Anticancer activity against human OVCAR5 cells after 48 hrs by MTT assay; format: functional; details: OVCAR-5, 48 h
# [8] = read-out: pLC50 (the source's name) (converted)
structure (smiles),measurement,setting,value
Cc1ccc(-c2cc(=O)c3cc4c(cc3[nH]2)OCO4)[se]1,GI50,EKVX,617 nM
same,CC50,EKVX; [8],> 100000 nM
same,TGI,EKVX; read-out: pTGI,> 100000 nM
same,Activity,HL-60 [1],Active
same,IC50,HL-60 [2],300 nM
same,GI50,COLO 205,2630 nM
same,CC50,COLO 205; [8],> 100000 nM
same,TGI,COLO 205; read-out: pTGI,> 100000 nM
same,GI50,SNB-75,275 nM
same,CC50,SNB-75; [8],> 100000 nM
same,TGI,SNB-75; read-out: pTGI,> 100000 nM
same,GI50,RXF 393,229 nM
same,CC50,RXF 393; [8],> 100000 nM
same,TGI,RXF 393; read-out: pTGI (converted),589 nM
same,growth inhibition (GI),HL-60 [3],Dose-dependent effect
same,GI50,MCF7,324 nM
same,CC50,MCF7; [8],> 100000 nM
same,TGI,MCF7; read-out: pTGI,> 100000 nM
same,GI50,OVCAR-4,575 nM
same,CC50,OVCAR-4; [8],> 100000 nM
same,TGI,OVCAR-4; read-out: pTGI,> 100000 nM
same,GI50,OVCAR-3,240 nM
same,TGI,OVCAR-3; read-out: pTGI (converted),457 nM
same,GI50,MDA-MB-231,501 nM
same,CC50,MDA-MB-231; [8],> 100000 nM
same,TGI,MDA-MB-231; read-out: pTGI,> 100000 nM
same,GI50,NCI-H522,288 nM
same,CC50,NCI-H522; [8],> 100000 nM
same,TGI,NCI-H522; read-out: pTGI (converted),537 nM
same,GI50,UACC-62,398 nM
same,CC50,UACC-62; [8],> 100000 nM
same,TGI,UACC-62; read-out: pTGI,> 100000 nM
same,Activity,HL-60 [4],55.5%
same,GI50,A498,372 nM
same,CC50,A498; [8],> 100000 nM
same,TGI,A498; read-out: pTGI,> 100000 nM
same,GI50,NCI-H23,741 nM
same,CC50,NCI-H23; [8],> 100000 nM
same,TGI,NCI-H23; read-out: pTGI,> 100000 nM
same,GI50,SF-295,347 nM
same,CC50,SF-295; [8],> 100000 nM
same,TGI,SF-295; read-out: pTGI,> 100000 nM
same,GI50,NCI-H322M,> 100000 nM
same,CC50,NCI-H322M; [8],> 100000 nM
same,TGI,NCI-H322M; read-out: pTGI,> 100000 nM
same,GI50,SK-MEL-5,309 nM
same,GI50,SK-MEL-2,110 nM
same,CC50,SK-MEL-2; [8],> 100000 nM
same,TGI,SK-MEL-2; read-out: pTGI (converted),525 nM
same,GI50,M14,229 nM
same,CC50,M14; [8],> 100000 nM
same,TGI,M14; read-out: pTGI,> 100000 nM
same,GI50,SNB-19,389 nM
same,CC50,SNB-19; [8],> 100000 nM
same,TGI,SNB-19; read-out: pTGI,> 100000 nM
same,GI50,CAKI-1,1820 nM
same,CC50,CAKI-1; [8],> 100000 nM
same,TGI,CAKI-1; read-out: pTGI,> 100000 nM
same,GI50,SK-MEL-28,794 nM
same,CC50,SK-MEL-28; [8],> 100000 nM
same,TGI,SK-MEL-28; read-out: pTGI,> 100000 nM
same,Activity,HL-60 [5],14.3%
same,GI50,HOP-62,562 nM
same,CC50,HOP-62; [8],> 100000 nM
same,TGI,HOP-62; read-out: pTGI,> 100000 nM
same,GI50,HT-29,269 nM
same,CC50,HT-29; [8],> 100000 nM
same,TGI,HT-29; read-out: pTGI,> 100000 nM
same,Activity,HL-60 [6],41.6%
same,Activity,HL-60 [7],Active
same,GI50,OVCAR-5,1700 nM
same,CC50,OVCAR-5; [8],> 100000 nM
same,TGI,OVCAR-5; read-out: pTGI,> 100000 nM
